Measurements as given in ChEMBL document CHEMBL5154713, “Illuminating a Dark Kinase: Structure-Guided Design, Synthesis, and Evaluation of a Potent Nek1 Inhibitor and Its Effects on the Embryonic Zebrafish Pronephros” (J Med Chem, 2022).

Assays:
[1] = biological target: Calcium/calmodulin-dependent protein kinase kinase 2 (Homo sapiens) (UniProt Q96RR4); test: Inhibition of human full length CAMKK2 assessed as residual activity at 1 uM using calmodulin as substrate incubated for 40 mins in presence of [gamma 33P]-ATP by radiometric scintillation counting assay relative to control
Outline: (§1)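 Commercial radiometric panel of 50 kinases. Each recombinant human kinase was tested at a single compound concentration of 1 μM. ATP was set within 15 μM of the apparent Km for ATP for each kinase. Residual activity is relative to control and is the mean of two independent experiments.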

[2] = biological target: Inhibitor of nuclear factor kappa-B kinase subunit epsilon (Homo sapiens) (UniProt Q14164); test: Inhibition of human full length recombinant IKKepsilon assessed as residual activity at 1 uM using casein as substrate incubated for 40 mins in presence of [gamma 33P]-ATP by radiometric scintillation counting assay relative to control; outline: as §1
[3] = biological target: MAP kinase-activated protein kinase 2 (Homo sapiens) (UniProt P49137); test: Inhibition of recombinant human MAPKAPK2 (46 to end residues) assessed as residual activity at 1 uM using KKLNRTLSVA as substrate incubated for 40 mins in presence of [gamma-33P]-ATP by radiometric scintillation counting method relative to control; outline: as §1
[4] = biological target: CDK6/cyclin D3 (Homo sapiens) (UniProt P30281+Q00534); test: Inhibition of human full length recombinant CDK6/CyclinD3 assessed as residual activity at 1 uM using histone H1 as substrate incubated for 40 mins in presence of [gamma 33P]-ATP by radiometric scintillation counting assay relative to control; type: protein-complex assay; outline: as §1
[5] = biological target: Tyrosine-protein kinase Lyn (Homo sapiens) (UniProt P07948); test: Inhibition of recombinant human Lyn assessed as residual activity at 1 uM using poly(Glu, Tyr) 4:1 as substrate after 40 mins in presence of [gamma-33ATP] by scintillation counting based radiometry assay relative to control; outline: as §1
[6] = biological target: Tyrosine-protein kinase receptor TYRO3 (Homo sapiens) (UniProt Q06418); test: Inhibition of human RSE (451 to end residues) assessed as residual activity at 1 uM using KVEKIGEGTYGVVYK as substrate measured after 40 mins in presence of [gamma33P]ATP by radiometric scintillation counting method relative to control; outline: as §1
[7] = biological target: Mitogen-activated protein kinase 14 (Homo sapiens) (UniProt Q16539); test: Inhibition of recombinant human full length SAPK2a assessed as residual activity at 1 uM using myelin basic protein as substrate measured after 40 mins in presence of [gamma33P]ATP by scintillation counting method relative to control; outline: as §1

Measured: Activity

Sequence of Calcium/calmodulin-dependent protein kinase kinase 2 (Homo sapiens) (Q96RR4 2-588 limits assumed): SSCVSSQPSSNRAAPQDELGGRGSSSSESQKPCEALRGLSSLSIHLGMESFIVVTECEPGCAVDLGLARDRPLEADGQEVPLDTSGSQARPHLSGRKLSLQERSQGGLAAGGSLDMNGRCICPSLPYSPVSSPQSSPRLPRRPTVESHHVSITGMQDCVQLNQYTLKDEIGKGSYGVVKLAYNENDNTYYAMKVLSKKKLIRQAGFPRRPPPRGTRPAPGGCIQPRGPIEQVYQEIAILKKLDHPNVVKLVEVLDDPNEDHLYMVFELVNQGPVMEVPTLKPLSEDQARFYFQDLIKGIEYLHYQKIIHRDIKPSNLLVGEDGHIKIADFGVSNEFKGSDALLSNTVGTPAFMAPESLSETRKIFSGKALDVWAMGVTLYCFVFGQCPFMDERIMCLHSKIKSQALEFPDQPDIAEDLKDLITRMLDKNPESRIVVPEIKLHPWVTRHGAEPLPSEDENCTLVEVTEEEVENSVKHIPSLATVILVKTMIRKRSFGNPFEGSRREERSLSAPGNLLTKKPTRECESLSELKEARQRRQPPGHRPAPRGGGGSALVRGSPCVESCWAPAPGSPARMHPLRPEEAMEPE
Sequence of MAP kinase-activated protein kinase 2 (Homo sapiens) (P49137 whole entry, looked up): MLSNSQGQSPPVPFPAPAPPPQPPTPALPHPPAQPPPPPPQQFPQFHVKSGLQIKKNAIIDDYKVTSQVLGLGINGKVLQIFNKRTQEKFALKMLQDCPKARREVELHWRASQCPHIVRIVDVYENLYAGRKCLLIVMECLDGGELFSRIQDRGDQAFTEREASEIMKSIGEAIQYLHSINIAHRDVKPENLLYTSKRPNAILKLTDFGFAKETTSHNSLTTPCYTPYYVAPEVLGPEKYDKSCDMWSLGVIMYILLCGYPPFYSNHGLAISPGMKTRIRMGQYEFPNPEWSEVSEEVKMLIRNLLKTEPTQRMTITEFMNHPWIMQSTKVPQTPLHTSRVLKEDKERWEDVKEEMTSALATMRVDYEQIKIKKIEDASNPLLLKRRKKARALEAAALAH
Sequence of Tyrosine-protein kinase Lyn (Homo sapiens) (P07948 2-512 limits assumed): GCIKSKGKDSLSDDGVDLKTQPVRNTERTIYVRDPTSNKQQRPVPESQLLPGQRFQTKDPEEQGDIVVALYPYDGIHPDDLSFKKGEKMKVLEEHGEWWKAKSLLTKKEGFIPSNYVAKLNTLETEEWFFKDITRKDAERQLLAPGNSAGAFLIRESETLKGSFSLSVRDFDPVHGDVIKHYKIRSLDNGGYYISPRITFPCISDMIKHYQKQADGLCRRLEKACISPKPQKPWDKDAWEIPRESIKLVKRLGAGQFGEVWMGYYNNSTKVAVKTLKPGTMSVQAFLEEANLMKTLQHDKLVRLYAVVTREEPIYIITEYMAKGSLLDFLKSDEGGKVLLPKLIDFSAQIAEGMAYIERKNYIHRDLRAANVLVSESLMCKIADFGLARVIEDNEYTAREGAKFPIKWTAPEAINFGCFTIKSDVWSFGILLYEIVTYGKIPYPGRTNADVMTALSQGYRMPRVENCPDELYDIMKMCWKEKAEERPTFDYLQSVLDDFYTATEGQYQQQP
Sequence of Tyrosine-protein kinase receptor TYRO3 (Homo sapiens) (Q06418 whole entry): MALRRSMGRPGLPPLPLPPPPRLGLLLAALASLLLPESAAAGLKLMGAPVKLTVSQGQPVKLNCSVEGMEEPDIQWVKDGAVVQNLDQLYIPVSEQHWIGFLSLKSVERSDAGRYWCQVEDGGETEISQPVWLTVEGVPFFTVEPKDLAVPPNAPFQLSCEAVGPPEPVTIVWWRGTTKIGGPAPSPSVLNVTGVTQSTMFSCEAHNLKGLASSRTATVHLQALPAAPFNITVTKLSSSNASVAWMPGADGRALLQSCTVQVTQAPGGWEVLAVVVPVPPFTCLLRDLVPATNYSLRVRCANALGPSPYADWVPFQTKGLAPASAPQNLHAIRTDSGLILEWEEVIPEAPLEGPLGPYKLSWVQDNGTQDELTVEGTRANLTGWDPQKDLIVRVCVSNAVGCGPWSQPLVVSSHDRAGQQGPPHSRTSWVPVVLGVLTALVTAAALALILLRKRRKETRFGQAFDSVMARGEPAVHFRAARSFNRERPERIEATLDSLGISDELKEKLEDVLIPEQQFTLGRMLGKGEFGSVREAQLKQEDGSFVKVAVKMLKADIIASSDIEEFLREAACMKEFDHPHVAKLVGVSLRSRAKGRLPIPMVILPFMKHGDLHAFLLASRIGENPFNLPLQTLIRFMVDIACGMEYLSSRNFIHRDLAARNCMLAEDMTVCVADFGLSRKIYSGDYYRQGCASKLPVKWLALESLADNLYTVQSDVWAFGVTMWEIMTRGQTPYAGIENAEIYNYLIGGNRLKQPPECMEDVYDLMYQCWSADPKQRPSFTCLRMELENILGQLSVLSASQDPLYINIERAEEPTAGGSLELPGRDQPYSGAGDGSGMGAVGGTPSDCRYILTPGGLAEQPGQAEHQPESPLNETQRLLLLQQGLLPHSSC
Sequence of Inhibitor of nuclear factor kappa-B kinase subunit epsilon (Homo sapiens) (Q14164 whole entry): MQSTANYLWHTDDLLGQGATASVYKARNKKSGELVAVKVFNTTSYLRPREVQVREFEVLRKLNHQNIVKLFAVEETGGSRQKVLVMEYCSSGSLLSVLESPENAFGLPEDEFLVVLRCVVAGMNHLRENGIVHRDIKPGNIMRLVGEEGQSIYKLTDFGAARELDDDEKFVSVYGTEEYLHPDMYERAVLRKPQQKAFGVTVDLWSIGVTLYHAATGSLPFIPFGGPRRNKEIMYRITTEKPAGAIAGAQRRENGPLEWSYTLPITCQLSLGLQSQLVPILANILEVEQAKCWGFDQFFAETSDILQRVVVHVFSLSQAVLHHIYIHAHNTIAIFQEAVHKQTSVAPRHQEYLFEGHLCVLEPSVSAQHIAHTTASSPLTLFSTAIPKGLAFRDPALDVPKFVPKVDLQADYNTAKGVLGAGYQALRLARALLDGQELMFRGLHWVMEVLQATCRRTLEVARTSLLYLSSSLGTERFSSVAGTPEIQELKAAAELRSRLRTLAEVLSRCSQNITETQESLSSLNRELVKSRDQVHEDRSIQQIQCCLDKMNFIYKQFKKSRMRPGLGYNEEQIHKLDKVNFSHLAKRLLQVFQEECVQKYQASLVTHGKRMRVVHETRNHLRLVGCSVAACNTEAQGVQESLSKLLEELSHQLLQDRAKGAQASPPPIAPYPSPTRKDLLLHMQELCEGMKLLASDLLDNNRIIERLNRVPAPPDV
Sequence of Mitogen-activated protein kinase 14 (Homo sapiens) (Q16539 whole entry): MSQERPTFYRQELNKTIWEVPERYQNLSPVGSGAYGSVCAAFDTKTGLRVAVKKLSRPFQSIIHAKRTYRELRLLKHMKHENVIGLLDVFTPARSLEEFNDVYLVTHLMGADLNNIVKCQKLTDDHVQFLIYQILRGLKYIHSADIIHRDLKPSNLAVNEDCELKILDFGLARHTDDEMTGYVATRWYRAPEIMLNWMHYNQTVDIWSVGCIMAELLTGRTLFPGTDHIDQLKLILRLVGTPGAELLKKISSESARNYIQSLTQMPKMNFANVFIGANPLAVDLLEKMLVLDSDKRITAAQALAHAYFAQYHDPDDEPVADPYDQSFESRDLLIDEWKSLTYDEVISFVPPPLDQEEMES

O=S(=O)(N[C@@H](CO)Cc1c[nH]c2ccccc12)c1ccc(-c2ccnc3[nH]ccc23)cc1
> 75%: all assays above
